Consider four molecules from ChEMBL document CHEMBL5390247, “Aryl azoles based scaffolds for disrupting tumor microenvironment” (Bioorg Med Chem, 2023).

Data set [1] in a line: Toxicity against interferon gamma-stimulated human THP-1 monocyte cells co-cultured with human HT-29 cells assessed as reduction in cell viability at 100 uM incubated for 48 hrs by flow cytometry analysis. The class given is cell-based. Conditions: thp-1, 48 h. In short, it runs like this:
(§1)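 HT-29 cells at 10^5/well seeded and grown 24 h. Medium then replaced with medium containing IFN-γ (10 ng/ml), 5 × 10^5 THP-1 cells/well and compound at 100 µM; DMSO used as control. After 48 h, THP-1 cells collected from supernatant and cancer cells by trypsinisation. Both fixed in 4% paraformaldehyde and counted by flow cytometry relative to control.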

The subject of data set [2] is HT-29. The data set is described as follows: Antiproliferative activity against human HT-29 cells assessed as reduction in IL-6 secretion at 100 uM incubated for 48 hrs by ELISA assay. The class given is functional, cell-based. In short, it runs like this:
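HT-29 monocultures at 10^5 cells/well treated 48 h with compound at 100 µM in 500 µL growth medium. Media collected and secreted IL-6 measured with a human IL-6 ELISA kit.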

Data set [3] deals with HT-29. In words: Immunomodulatory activity in human HT-29 cells co-cultured with interferon gamma-stimulated THP-1 cells assessed as inhibition of IL-6 secretion at 100 uM incubated for 48 hrs by ELISA analysis relative to control. The class given is functional. A digest of the protocol: (§2)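 HT-29 cells co-cultured with IFN-γ (10 ng/ml)-stimulated THP-1 cells and treated 48 h with compound at 100 µM. Culture media collected and IL-6 measured by human IL-6 ELISA, in pg/mL and as % of control. Mean of three experiments.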

Data set [4] relates to HT-29. The data set is described as follows: Immunomodulatory activity in human HT-29 cells co-cultured with interferon gamma-stimulated THP-1 cells assessed as relative PD-L1 protein expression in membrane at 100 uM incubated for 48 hrs by flow cytometry analysis relative to control. The class given is functional.
For data set [5], the system named is HT-29. The data set is described as follows: Immunomodulatory activity in human HT-29 cells co-cultured with interferon gamma-stimulated THP-1 cells assessed as cell viability at 100 uM incubated for 48 hrs by flow cytometry analysis relative to control. Format: functional. To be noted: read-out: Activity. In short, it runs like this: as §1
In data set [6] the test system is HT-29. In words: Immunomodulatory activity in human HT-29 cells co-cultured with interferon gamma-stimulated THP-1 cells assessed as relative CD-47 protein expression in membrane at 100 uM incubated for 48 hrs by flow cytometry analysis relative to control. Format: functional.
The subject of data set [7] is HT-29. The data set is described as follows: Immunomodulatory activity in human HT-29 cells co-cultured with interferon gamma-stimulated THP-1 cells assessed as relative IL-6 level at 100 uM incubated for 48 hrs by ELISA analysis relative to control. Format: functional. A digest of the protocol:
as §2

Data set [8] relates to HT-29. The data set is described as follows: Immunomodulatory activity in human HT-29 cells co-cultured with interferon gamma-stimulated THP-1 cells assessed as IL-6 level at 100 uM incubated for 48 hrs by ELISA analysis (reference value: 192 +/- 16 pg/ml). The class given is functional. A digest of the protocol: as §2
For data set [9], the system named is HT-29. The data set is described as follows: Immunomodulatory activity in human HT-29 cells co-cultured with interferon gamma-stimulated THP-1 cells assessed as inhibition of CD-47 protein expression at 100 uM incubated for 48 hrs by flow cytometry analysis relative to control. The class given is functional.
For data set [10], the system named is HT-29. In words: Antiproliferative activity against human HT-29 cells assessed as relative PD-L1 protein expression in whole cell at 100 uM incubated for 48 hrs by flow cytometry analysis relative to control. The class given is functional.
Data set [11] relates to HMEC-1. The data set is described as follows: Antiangiogenic activity in HMEC-1 cells assessed as inhibition of endothelial microtubes formation at 100 uM incubated for 24 hrs by matrigel based imaging analysis. Format: functional, cell-based. Conditions: Homo sapiens. A digest of the protocol:
(§3)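 HMEC-1 cells at 2 × 10^4 cells/well seeded on Matrigel (10 mg/mL, gelled 30 min at 37 °C) in EGM-2MV medium with SingleQuots, allowed to attach 30 min at 37 °C. Compounds then added in medium; after 24 h at 37 °C, microtube formation/destruction evaluated from pictures.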

For data set [12], the system named is HT-29. The data set is described as follows: Antiproliferative activity against human HT-29 cells assessed as relative c-Myc protein expression at 100 uM incubated for 48 hrs by flow cytometry analysis relative to control. Format: functional.
For data set [13], the system named is HT-29. In words: Antiproliferative activity against human HT-29 cells assessed as relative VEGFR-2 protein expression in membrane at 100 uM incubated for 48 hrs by flow cytometry analysis relative to control. Format: functional.
For data set [14], the system named is HT-29. In words: Antiproliferative activity against human HT-29 cells assessed as relative PD-L1 protein expression in membrane at 100 uM incubated for 48 hrs by flow cytometry analysis relative to control. The class given is functional.
The subject of data set [15] is HEK293. In words: Anti-vasculogenic activity against HEK293 cells assessed as disruption of tube-like structures at <75 uM incubated for 24 hrs by Matrigel based imaging analysis. The class given is functional, cell-based. Conditions: Homo sapiens. A digest of the protocol: (§4)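 HEK-293 cells seeded at 5 × 10^4 cells/well on Matrigel (pre-incubated with medium 24 h at 37 °C), grown 24 h at 37 °C until tube-like structures form; compounds then added in medium and incubated a further 24 h at 37 °C. Disruption of preformed tube-like structures assessed by imaging.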

Data set [16] has as its system HT-29. The data set is described as follows: Immunomodulatory activity in human HT-29 cells co-cultured with interferon gamma-stimulated THP-1 cells assessed as inhibition of PD-L1 protein expression in cell surface at 100 uM incubated for 48 hrs by flow cytometry analysis relative to control. The class given is functional.
In data set [17] the test system is HT-29. The data set is described as follows: Immunomodulatory activity in human HT-29 cells co-cultured with interferon gamma-stimulated THP-1 cells assessed as inhibition of cell growth at 100 uM incubated for 48 hrs by flow cytometry analysis relative to control. Format: functional. A digest of the protocol:
as §1

Data set [18] deals with HEK293. In words: Anti-vasculogenic activity against HEK293 cells assessed as disruption of tube-like structures at 100 uM incubated for 24 hrs by Matrigel based imaging analysis. The class given is functional, cell-based. To be noted: Homo sapiens. In short, it runs like this: as §4
The subject of data set [19] is HT-29. The data set is described as follows: Antiproliferative activity against human HT-29 cells assessed as relative VEGFR-2 protein expression in whole cell at 100 uM incubated for 48 hrs by flow cytometry analysis relative to control. The class given is functional.
Data set [20] has as its system HMEC-1. The data set is described as follows: Antiangiogenic activity in HMEC-1 cells assessed as inhibition of endothelial microtubes formation at <75 uM incubated for 24 hrs by matrigel based imaging analysis. Format: functional, cell-based. Conditions: Homo sapiens. A digest of the protocol:
as §3

The test system of the next data set is A549. In words: Antiproliferative activity against human A549 cells assessed as reduction in cell viability incubated for 48 hrs by MTT assay. Format: functional, cell-based. Conditions: A549, 48 h. A digest of the protocol: (§5)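 MTT dye-reduction assay. Cells at 5 × 10^3/well in DMEM with 10% FBS, treated with serial dilutions of compound (DMSO stocks) for 2 days at 37 °C, 5% CO2. MTT added for a further 3 h, formazan dissolved in DMSO, absorbance read at 550 nm. Viability expressed as % of untreated cells; IC50 determined graphically from three independent experiments.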

The test system of another data set is MCF7. In words: Antiproliferative activity against human MCF7 cells assessed as reduction in cell viability incubated for 48 hrs by MTT assay. The class given is functional, cell-based. To be noted: MCF7, 48 h. In short, it runs like this: as §5
Data set [21] in a line: Cytotoxicity against HEK293 cells assessed as reduction in cell viability incubated for 48 hrs by MTT assay. Format: toxicity, cell-based. Conditions: human. In short, it runs like this: as §5
The subject of data set [22] is HT-29. The data set is described as follows: Antiproliferative activity against human HT-29 cells assessed as reduction in cell viability incubated for 48 hrs by MTT assay. Format: functional, cell-based. To be noted: HT-29, 48 h. In short, it runs like this:
as §5

Data set [23] relates to HT-29. The data set is described as follows: Immunomodulatory activity in human HT-29 cells co-cultured with interferon gamma-stimulated THP-1 cells assessed as reduction in IL-6 level at 100 uM incubated for 48 hrs by ELISA analysis relative to control. Format: functional. Also on record: scale not given: the % may be the effect or the level left. In short, it runs like this:
as §2

Calls of active or inactive are those of the source. The rule behind the calls is not given here. A value given as a limit tells only on which side of the number the result lay.

Turning to `Nc1cccc(-c2cn(Cc3ccccc3Cl)nn2)c1`, the Activity entry is “Non-Toxic” in data set [1]; 116% in the data set on HT-29 [4]; 91% in the data set on HT-29 [6]; 6% in the data set with HT-29 [7]; 12 pg/mL in the data set with HT-29 [8]. For the same molecule, the result in the data set on HT-29 [2] was inactive. Besides, the inhibition at 100 µM with HT-29 [3] is over 80%. Besides, the viability at 100 µM with HT-29 [5] was 51%.
For the molecule `Nc1cccc(-c2nnn(Cc3ccccc3Br)n2)c1`, the Activity result is “Non-Toxic” in [1]; over 100% in the data set on HT-29 [10]; 90% in the data set with HT-29 [12]; over 100% with HT-29 [13]; 64% with HT-29 [14]; 65% in the data set on HT-29 [4]. Moreover, the Activity with HT-29 [19] is 92%. Further, the inhibition at 100 µM in the data set with HT-29 [9] was over 30%; with HT-29 [16], 70%; with HT-29 [17] it was over 70%. Further, the result in the data set on HMEC-1 [11] and in the data set on HEK293 [18] was Active. In addition, the result in the data set with HEK293 [15] and with HMEC-1 [20] was inactive. Moreover, the viability at 100 µM with HT-29 [5] is 23%.
As to `Nc1cccc(-c2nnn(Cc3ccc(Br)cc3)n2)c1`, the Activity result in data set [1] is recorded as “Non-Toxic”; with HT-29 [10], over 100%; in the data set on HT-29 [12], 76%; with HT-29 [13] it was over 100%; with HT-29 [14], 92%; with HT-29 [4], 70%. The Activity in the data set on HT-29 [23] was over 95%; in the data set with HT-29 [6], 60%; in the data set with HT-29 [7] it was 3%; in the data set on HT-29 [8], 5 pg/mL; in the data set with HT-29 [19] it was over 100%. Also, the results for the inhibition at 100 µM with HT-29 [9], with HT-29 [16] and with HT-29 [17] were over 30%, 70% and over 90%, respectively. For the same molecule, the result in the data set on HT-29 [2], with HEK293 [15] and in the data set on HMEC-1 [20] was inactive. Moreover, the half-maximal inhibitory concentration (IC50) in the data set on A549 is over 100 µM; in the data set with MCF7 it was 44 µM; in the data set on HT-29 [22] it was over 100 µM. The result in the data set with HMEC-1 [11] and with HEK293 [18] was Active. The half-inhibitory concentration (IC50) at 48 h in data set [21] was over 100 µM. The viability at 100 µM in the data set on HT-29 [5] came to 6%.
Turning to `Nc1cccc(-c2cn(Cc3cccc(Cl)c3)nn2)c1`, the Activity entry in [1] is “Non-Toxic”; in the data set on HT-29 [4], 122%; in the data set on HT-29 [6], 96%; in the data set on HT-29 [7] it was 20%; in the data set on HT-29 [8], 38 pg/mL. For the same molecule, the outcome with HT-29 [2] was inactive. Further, the figures for the inhibition at 100 µM in the data set on HT-29 [3] and in the data set with HT-29 [17] were over 80% and over 90%, respectively. Further, the viability at 100 µM with HT-29 [5] stood at 8%.
